Results from ChEMBL document CHEMBL1649284 (Antimicrob Agents Chemother, 2009).
Numbered stars: 1 amine (or outer) side, 2 acyl side, 3 side chain; on linkers, the order of the positions; unused ones are H or OH. Bridge positions count the residues as written; N and C are the ends. Square brackets hold non-standard residues; d marks the D form. Peptide text beside a SMILES is read from it. * marks the point of attachment. pTerphenylCO(4''-OnC5H11) = CCCCCOc1ccc(-c2ccc(-c3ccc(C(=O)*)cc3)cc2)cc1; Orn(4R-OH,5R-OH) = O=C([C@H](C[C@@H](O)[C@@H](O)N[*:3])N[*:1])[*:2]; hTyr(3S-OH,4S-OH) = N[C@H](C(=O)O)[C@H](O)[C@@H](O)c1ccc(O)cc1; Pro(3S-OH,4S-Me) = C[C@H]1CN[C@H](C(=O)O)[C@H]1O; Hyp = O=C(O)[C@@H]1C[C@@H](O)CN1

Key:
[1] = Drug level healthy human plasma at 200 mg, iv on day 1 as 200 mins infusion followed by maintenance dose of 100 mg every 24 hrs on days 2 and 3 as 100 mins infusions after 24 hrs of last dose; type: ADME, organism-based; details: read-out: Drug uptake
[2] = Drug level healthy human epithelial lining fluid at 200 mg, iv on day 1 as 200 mins infusion followed by maintenance dose of 100 mg every 24 hrs on days 2 and 3 as 100 mins infusions after 8 hrs of last dose; type: ADME, organism-based; details: read-out: Drug uptake
Method in brief: (§1)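 Single bronchoscopy with BAL in healthy adults (5 per time point) after the third co-dose, following 6 h fasting. Supernatant (400 × g, 4°C, 10 min) mixed 1:1 with methanol. Both drugs measured by HPLC-MS/MS with saline surrogate-matrix calibrators. ELF volume estimated by urea dilution, with urea in BAL and simultaneous serum measured colorimetrically. Total drug reported.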

[3] = Drug level healthy human alveolar macrophage at 200 mg, iv on day 1 as 200 mins infusion followed by maintenance dose of 100 mg every 24 hrs on days 2 and 3 as 100 mins infusions after 24 hrs of last dose; type: ADME, organism-based; details: alveolar macrophages, read-out: Drug uptake
Method in brief: (§2)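 Single bronchoscopy with BAL in healthy adults (5 per time point) after the third co-dose, following 6 h fasting and lidocaine anaesthesia. BAL centrifuged at 400 × g, 4°C, 10 min. Cell pellet lysed in 0.9% NaCl/methanol (1:1). Both drugs measured by HPLC-MS/MS against saline surrogate-matrix standards. AM concentration calculated from manual cell counts and a mean AM volume of 2.42 μl/10^6 cells. Total drug reported.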

[4] = Cmax in healthy human at 200 mg, iv on day 1 as 200 mins infusion followed by maintenance dose of 100 mg every 24 hrs on days 2 and 3 as 100 mins infusions; type: ADME, organism-based; parameters: dose 200 mg, route intravenous; details: in vivo
Method in brief: (§3)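 Duplicate blood draws at 0 h, 100 min (end of infusion), and 2, 4, 8, 12, 24 h after the day-3 dose start. Plasma measured by HPLC-MS/MS (range 50.0–20,000 ng/ml). Noncompartmental analysis, per participant; AUC0-τ by linear-log trapezoidal rule, τ = 24 h.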

[5] = Drug level healthy human alveolar macrophage at 200 mg, iv on day 1 as 200 mins infusion followed by maintenance dose of 100 mg every 24 hrs on days 2 and 3 as 100 mins infusions after 12 hrs of last dose; type: ADME, organism-based; details: alveolar macrophages, read-out: Drug uptake; method in brief: as §2
[6] = Drug level healthy human alveolar macrophage at 200 mg, iv on day 1 as 200 mins infusion followed by maintenance dose of 100 mg every 24 hrs on days 2 and 3 as 100 mins infusions after 8 hrs of last dose; type: ADME, organism-based; details: alveolar macrophages, read-out: Drug uptake; method in brief: as §2
[7] = Drug level healthy human plasma at 200 mg, iv on day 1 as 200 mins infusion followed by maintenance dose of 100 mg every 24 hrs on days 2 and 3 as 100 mins infusions after 12 hrs of last dose; type: ADME, organism-based; details: read-out: Drug uptake
Homo sapiens [8] = assay: AUC (0 to t) in healthy human at 200 mg, iv on day 1 as 200 mins infusion followed by maintenance dose of 100 mg every 24 hrs on days 2 and 3 as 100 mins infusions; type: ADME, organism-based, Plasma; details: in vivo; method in brief: as §3
[9] = Drug level healthy human epithelial lining fluid at 200 mg, iv on day 1 as 200 mins infusion followed by maintenance dose of 100 mg every 24 hrs on days 2 and 3 as 100 mins infusions after 4 hrs of last dose; type: ADME, organism-based; details: read-out: Drug uptake; method in brief: as §1
[10] = Drug level healthy human alveolar macrophage at 200 mg, iv on day 1 as 200 mins infusion followed by maintenance dose of 100 mg every 24 hrs on days 2 and 3 as 100 mins infusions after 4 hrs of last dose; type: ADME, organism-based; details: alveolar macrophages, read-out: Drug uptake; method in brief: as §2
[11] = Volume of distribution at steady state in healthy human at 200 mg, iv on day 1 as 200 mins infusion followed by maintenance dose of 100 mg every 24 hrs on days 2 and 3 as 100 mins infusions; type: ADME, organism-based; details: in vivo, read-out: Vdss; method in brief: as §3
[12] = Drug level healthy human plasma at 200 mg, iv on day 1 as 200 mins infusion followed by maintenance dose of 100 mg every 24 hrs on days 2 and 3 as 100 mins infusions after 4 hrs of last dose; type: ADME, organism-based; details: read-out: Drug uptake
[13] = Drug level healthy human epithelial lining fluid at 200 mg, iv on day 1 as 200 mins infusion followed by maintenance dose of 100 mg every 24 hrs on days 2 and 3 as 100 mins infusions after 24 hrs of last dose; type: ADME, organism-based; details: read-out: Drug uptake; method in brief: as §1
[14] = Drug level healthy human plasma at 200 mg, iv on day 1 as 200 mins infusion followed by maintenance dose of 100 mg every 24 hrs on days 2 and 3 as 100 mins infusions after 8 hrs of last dose; type: ADME, organism-based; details: read-out: Drug uptake
Homo sapiens [15] = assay: Total body clearance in healthy human at 200 mg, iv on day 1 as 200 mins infusion followed by maintenance dose of 100 mg every 24 hrs on days 2 and 3 as 100 mins infusions; type: ADME, organism-based; details: in vivo; method in brief: as §3
[16] = Elimination half life in healthy human at 200 mg, iv on day 1 as 200 mins infusion followed by maintenance dose of 100 mg every 24 hrs on days 2 and 3 as 100 mins infusions; type: ADME, organism-based; details: in vivo, read-out: beta t1/2 (converted)
[17] = Tmax in healthy human at 200 mg, iv on day 1 as 200 mins infusion followed by maintenance dose of 100 mg every 24 hrs on days 2 and 3 as 100 mins infusions; type: ADME, organism-based; details: in vivo; method in brief: as §3
[18] = Drug level healthy human epithelial lining fluid at 200 mg, iv on day 1 as 200 mins infusion followed by maintenance dose of 100 mg every 24 hrs on days 2 and 3 as 100 mins infusions after 12 hrs of last dose; type: ADME, organism-based; details: read-out: Drug uptake; method in brief: as §1
[19] = Volume of distribution at steady state in healthy human at 6 mg/kg, iv for every 12 hrs on day 1 as 120 mins infusions followed by maintenance dose of 4 mg/kg every 12 hrs on day 2 and single 4 mg/kg dose on day 3 as 100 mins infusions; type: ADME, organism-based; details: in vivo, read-out: Vdss
Method in brief: (§4)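 Dose by actual body weight, rounded to nearest mg. Duplicate plasma samples at 0 h, 100 min, and 2, 4, 8, 12, 24 h after the day-3 dose start. HPLC-MS/MS (range 10.0–5,000 ng/ml). Noncompartmental analysis per participant; AUC0-τ by linear-log trapezoidal rule, τ = 12 h.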

[20] = AUC (0 to t) in healthy human at 6 mg/kg, iv for every 12 hrs on day 1 as 120 mins infusions followed by maintenance dose of 4 mg/kg every 12 hrs on day 2 and single 4 mg/kg dose on day 3 as 100 mins infusions; type: ADME, organism-based; details: plasma; method in brief: as §4
[21] = Cmax in healthy human at 6 mg/kg, iv for every 12 hrs on day 1 as 120 mins infusions followed by maintenance dose of 4 mg/kg every 12 hrs on day 2 and single 4 mg/kg dose on day 3 as 100 mins infusions; type: ADME, organism-based; parameters: dose 6 mg/kg, route intravenous; details: in vivo; method in brief: as §4
[22] = Tmax in healthy human at 6 mg/kg, iv for every 12 hrs on day 1 as 120 mins infusions followed by maintenance dose of 4 mg/kg every 12 hrs on day 2 and single 4 mg/kg dose on day 3 as 100 mins infusions; type: ADME, organism-based; details: in vivo; method in brief: as §4
[23] = Drug level in healthy human alveolar macrophage at 6 mg/kg, iv for every 12 hrs on day 1 as 120 mins infusions followed by maintenance dose of 4 mg/kg every 12 hrs on day 2 and single 4 mg/kg dose on day 3 as 100 mins infusions after 12 hrs of last dose; type: ADME, organism-based; details: alveolar macrophages, read-out: Drug uptake; method in brief: as §2
[24] = Elimination half life in healthy human at 6 mg/kg, iv for every 12 hrs on day 1 as 120 mins infusions followed by maintenance dose of 4 mg/kg every 12 hrs on day 2 and single 4 mg/kg dose on day 3 as 100 mins infusions; type: ADME, organism-based; details: in vivo, read-out: beta t1/2 (converted)
[25] = Drug level healthy human plasma at 6 mg/kg, iv for every 12 hrs on day 1 as 120 mins infusions followed by maintenance dose of 4 mg/kg every 12 hrs on day 2 and single 4 mg/kg dose on day 3 as 100 mins infusions after 12 hrs of last dose; type: ADME, organism-based; details: read-out: Drug uptake
[26] = Drug level in healthy human epithelial lining fluid at 6 mg/kg, iv for every 12 hrs on day 1 as 120 mins infusions followed by maintenance dose of 4 mg/kg every 12 hrs on day 2 and single 4 mg/kg dose on day 3 as 100 mins infusions after 8 hrs of last dose; type: ADME, organism-based; details: read-out: Drug uptake; method in brief: as §1
[27] = Drug level in healthy human alveolar macrophage at 6 mg/kg, iv for every 12 hrs on day 1 as 120 mins infusions followed by maintenance dose of 4 mg/kg every 12 hrs on day 2 and single 4 mg/kg dose on day 3 as 100 mins infusions after 8 hrs of last dose; type: ADME, organism-based; details: alveolar macrophages, read-out: Drug uptake; method in brief: as §2
[28] = Drug level healthy human plasma at 6 mg/kg, iv for every 12 hrs on day 1 as 120 mins infusions followed by maintenance dose of 4 mg/kg every 12 hrs on day 2 and single 4 mg/kg dose on day 3 as 100 mins infusions after 8 hrs of last dose; type: ADME, organism-based; details: read-out: Drug uptake
[29] = Drug level healthy human plasma at 6 mg/kg, iv for every 12 hrs on day 1 as 120 mins infusions followed by maintenance dose of 4 mg/kg every 12 hrs on day 2 and single 4 mg/kg dose on day 3 as 100 mins infusions after 4 hrs of last dose; type: ADME, organism-based; details: read-out: Drug uptake
[30] = Drug level in healthy human epithelial lining fluid at 6 mg/kg, iv for every 12 hrs on day 1 as 120 mins infusions followed by maintenance dose of 4 mg/kg every 12 hrs on day 2 and single 4 mg/kg dose on day 3 as 100 mins infusions after 4 hrs of last dose; type: ADME, organism-based; details: read-out: Drug uptake; method in brief: as §1
[31] = Drug level in healthy human alveolar macrophage at 6 mg/kg, iv for every 12 hrs on day 1 as 120 mins infusions followed by maintenance dose of 4 mg/kg every 12 hrs on day 2 and single 4 mg/kg dose on day 3 as 100 mins infusions after 4 hrs of last dose; type: ADME, organism-based; details: alveolar macrophages, read-out: Drug uptake; method in brief: as §2
[32] = Drug level in healthy human epithelial lining fluid at 6 mg/kg, iv for every 12 hrs on day 1 as 120 mins infusions followed by maintenance dose of 4 mg/kg every 12 hrs on day 2 and single 4 mg/kg dose on day 3 as 100 mins infusions after 12 hrs of last dose; type: ADME, organism-based; details: read-out: Drug uptake; method in brief: as §1

Work on CCCCCOc1ccc(-c2ccc(-c3ccc(C(=O)N[C@H]4C[C@@H](O)[C@@H](O)NC(=O)[C@@H]5[C@@H](O)[C@@H](C)CN5C(=O)[C@H]([C@@H](C)O)NC(=O)[C@H]([C@H](O)[C@@H](O)c5ccc(O)cc5)NC(=O)[C@@H]5C[C@@H](O)CN5C(=O)[C@H]([C@@H](C)O)NC4=O)cc3)cc2)cc1 [ANIDULAFUNGIN] ({pTerphenylCO(4''-OnC5H11)}-[Orn(4R-OH,5R-OH)]T[Hyp][hTyr(3S-OH,4S-OH)]T[Pro(3S-OH,4S-Me)]; lactam 1-C) yielded a concentration at 24 h [1] of 3000 ng/mL, a concentration at 8 h [2] of 800 ng/mL and a concentration at 24 h [3] of 103000 ng/mL. For the same molecule, the Cmax [4] was 6600 ng/mL, the concentration at 12 h [5] was 42700 ng/mL and the concentration at 8 h [6] was 37900 ng/mL. The concentration at 12 h [7] was 4400 ng/mL, the AUC (Homo sapiens [8]) was 101000 ng·h/mL and the concentration at 4 h [9] was 900 ng/mL. It also gave a concentration at 4 h [10] of 44600 ng/mL, a Vd [11] of 30.8 L and a concentration at 4 h [12] of 6000 ng/mL. It also gave a concentration at 24 h [13] of 1100 ng/mL, a concentration at 8 h [14] of 5100 ng/mL and a clearance (Homo sapiens [15]) of 17.1 mL/min. It also gave a half-life [16] of 20.8 h, a Tmax [17] of 1.9 h and a concentration at 12 h [18] of 800 ng/mL.

In the case of C[C@@H](c1ncncc1F)[C@](O)(Cn1cncn1)c1ccc(F)cc1F [VORICONAZOLE], the Vd [19] is reported as 110 L, the AUC(0-t) [20] is reported as 39500 ng·h/mL and the Cmax [21] is reported as 5300 ng/mL. The Tmax [22] was 1.8 h, the concentration at 12 h [23] was 14400 ng/mL and the half-life [24] was 6.9 h. The concentration at 12 h [25] was 2200 ng/mL, the concentration at 8 h [26] was 10100 ng/mL and the concentration at 8 h [27] was 10300 ng/mL. The concentration at 8 h [28] was 1700 ng/mL, the concentration at 4 h [29] was 5300 ng/mL and the concentration at 4 h [30] was 48300 ng/mL. The concentration at 4 h [31] was 20600 ng/mL and the concentration at 12 h [32] was 17200 ng/mL.
